Values after ≈ are worked out from the molar mass of the structure shown.
How the values were obtained:
[1] = target: T1, Peroxisome proliferator-activated receptor gamma (Homo sapiens, UniProt P37231); experiment: Binding affinity against peroxisome proliferator activated receptor gamma (PPAR-gamma)
T1 sequence (P37231 whole entry): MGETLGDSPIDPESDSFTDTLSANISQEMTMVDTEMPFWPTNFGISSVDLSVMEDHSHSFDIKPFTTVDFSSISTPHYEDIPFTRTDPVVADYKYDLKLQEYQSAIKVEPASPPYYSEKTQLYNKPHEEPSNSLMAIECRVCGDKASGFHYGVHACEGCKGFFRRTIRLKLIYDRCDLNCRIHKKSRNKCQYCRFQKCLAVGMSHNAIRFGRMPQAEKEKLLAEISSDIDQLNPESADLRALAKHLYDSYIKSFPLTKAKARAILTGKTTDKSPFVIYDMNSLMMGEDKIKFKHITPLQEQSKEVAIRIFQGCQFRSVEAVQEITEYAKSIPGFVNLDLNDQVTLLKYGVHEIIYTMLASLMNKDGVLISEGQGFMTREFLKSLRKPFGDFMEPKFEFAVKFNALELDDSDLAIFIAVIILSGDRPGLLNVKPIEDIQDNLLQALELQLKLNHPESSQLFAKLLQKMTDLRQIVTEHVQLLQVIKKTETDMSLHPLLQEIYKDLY

[2] = Solubility in phosphate buffer at pH 7.4.; format: physicochemical
Outline: (§1)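 Solubility in 0.06 M phosphate buffer, pH 7.4, in temperature-controlled shaking water baths. Samples were drawn, passed through a 0.22-µm filter, diluted in water/acetonitrile (60:40), and quantified by HPLC on a phenyl reverse-phase column. Reported in mg/mL.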

[3] = Solubility in simulated gastric fluid.; format: physicochemical; conditions: read-out: S
Outline: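 Solubility in simulated gastric fluid, pH 1.2, in temperature-controlled shaking water baths. Samples were drawn, passed through a 0.22-µm filter, diluted in water/acetonitrile (60:40), and quantified by HPLC on a phenyl reverse-phase column.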

[4] = target: T1, Peroxisome proliferator-activated receptor gamma; experiment: in vitro agonist activity against peroxisome proliferator activated receptor-gamma (PPAR-gamma), using alkaline phosphatase activity transactivator assay; format: functional
[5] = target: T1, Peroxisome proliferator-activated receptor gamma; experiment: The compound was tested functionally in vitro for inducing 50% of the maximum alkaline phosphatase activity (Transactivation) against Peroxisome proliferator activated receptor gamma; format: functional
[6] = target: T1, Peroxisome proliferator-activated receptor gamma; experiment: The compound was tested in vitro for inhibiting the 50% binding of Peroxisome proliferator activated receptor gamma
Outline: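 Radioligand competition binding to the human PPARγ ligand-binding domain. IC50 is the concentration inhibiting 50% of specific radioligand binding. Apparent Ki = IC50/(1 + [L]/Kd), where [L] is the radioligand concentration and Kd its dissociation constant. Reported as pKi (−log Ki).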

[7] = Solubility in pH 7.4 Phosphate buffer; format: physicochemical; outline: as §1
[8] = tested on: Rattus norvegicus; experiment: Compound was tested in vivo for Antihyperglycemic activity in diabetic rats, activity is expressed as percent reduction of HbA-1c; format: functional
Outline: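 Male ZDF rats, nine weeks old, 8 per group, were matched at baseline on plasma glucose. They were dosed orally by gavage twice daily for 17 days at the maximum test dose. Glycosylated hemoglobin was measured on day 17. Data are mean ± SEM percent reduction relative to the vehicle control group.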

[9] = tested on: Rattus norvegicus; experiment: Compound was tested in vivo for Antihyperglycemic activity in diabetic rats, activity is expressed as percent reduction of plasma glucose; format: functional
Outline: (§2)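 Nine-week-old male Zucker diabetic fatty rats, n = 8/group, baseline-matched for plasma glucose. The highest test dose was given twice daily by oral gavage for 17 days. Tail-vein blood was drawn on days 0, 3, 7 and 17 for plasma glucose, insulin, triglycerides and NEFAs. The value is mean ± SEM percent reduction versus vehicle controls on day 17.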

[10] = organism: Rattus norvegicus; experiment: Compound was tested for Antihyperlipidemic activity, activity is expressed as percent reduction of Triglycerides; format: functional; outline: as §2
[11] = organism: Rattus norvegicus; experiment: Compound was tested for Antihyperlipidemic activity, activity is expressed as percent reduction of NEFAs; format: functional; outline: as §2

| SMILES | Ki [1] [nM] | EC50 [4] [nM] | also measured |
| --- | --- | --- | --- |
| Cc1oc(-c2ccccc2)nc1CCOc1ccc(CC(Nc2ccccc2C(=O)c2ccc(CO)cc2)C(=O)O)cc1 (configuration not stated) | 4.17 | 17.4 | solubility [2]: 75 µg/mL (≈ 130 µM); solubility [3]: 22 µg/mL (≈ 38.2 µM) |
| CN(CCOc1ccc(CC(Nc2ccccc2C(=O)c2cccc3ccccc23)C(=O)O)cc1)c1nc2ccccc2o1 (configuration not stated) | – | – | EC50 [5]: 85.1 nM; Ki [6]: 3.24 nM |
| CN(CCOc1ccc(CC(Nc2ccccc2C(=O)c2ccc(C(F)(F)F)cc2)C(=O)O)cc1)c1nc2ccccc2o1 (configuration not stated) | 5.13 | 24 | – |
| CN(CCOc1ccc(CC(Nc2ccc(Cl)cc2C(=O)c2ccccc2)C(=O)O)cc1)c1nc2ccccc2o1 (configuration not stated) | 8.71 | 89.1 | – |
| CN(CCOc1ccc(CC(Nc2ccccc2C(=O)c2cccs2)C(=O)O)cc1)c1nc2ccccc2o1 (configuration not stated) | 2.75 | 45.7 | – |
| CN(CCOc1ccc(CC(Nc2ccccc2C(=O)c2cccc(OCc3ccccc3)c2)C(=O)O)cc1)c1nc2ccccc2o1 (configuration not stated) | – | – | EC50 [5]: 741 nM; Ki [6]: 53.7 nM |
| CN(CCOc1ccc(CC(Nc2ccncc2C(=O)c2ccccc2)C(=O)O)cc1)c1nc2ccccc2o1 (configuration not stated) | 155 | 9330 | – |
| COc1ccc(C(=O)c2ccccc2NC(Cc2ccc(OCCN(C)c3nc4ccccc4o3)cc2)C(=O)O)cc1 (configuration not stated) | 5.62 | 32.4 | – |
| CN(CCOc1ccc(CC(Nc2ccccc2C(=O)C2CCCC2)C(=O)O)cc1)c1nc2ccccc2o1 (configuration not stated) | 6.46 | 18.2 | – |
| Cc1cccc(C(=O)c2ccccc2NC(Cc2ccc(OCCN(C)c3nc4ccccc4o3)cc2)C(=O)O)c1 (configuration not stated) | 2.69 | 16.6 | – |
| Cc1ccc(C(=O)c2ccccc2NC(Cc2ccc(OCCN(C)c3nc4ccccc4o3)cc2)C(=O)O)cc1 (configuration not stated) | 2.82 | 8.51 | – |
| CN(CCOc1ccc(C[C@@H](Nc2ccccc2C(=O)C2CCCCC2)C(=O)O)cc1)c1nc2ccccc2o1 | 1550 | > 10000 | – |
| CN(CCOc1ccc(C[C@H](Nc2ccccc2C(=O)C2CCCCC2)C(=O)O)cc1)c1nc2ccccc2o1 | 4.07 | 2.88 | – |
| Cc1oc(-c2ccccc2)nc1CCOc1ccc(CC(Nc2ccccc2C(=O)c2cccc(CN(C)C)c2)C(=O)O)cc1 (configuration not stated) | – | 417 | solubility [2]: 9 µg/mL (≈ 14.9 µM); solubility [3]: 9 µg/mL (≈ 14.9 µM) |
| CN(CCOc1ccc(CC(Nc2ccsc2C(=O)c2ccccc2)C(=O)O)cc1)c1nc2ccccc2o1 (configuration not stated) | 9.77 | 12 | – |
| CN(CCOc1ccc(CC(Nc2ccccc2C(=O)c2ccc(-c3ccccc3)cc2)C(=O)O)cc1)c1nc2ccccc2o1 (configuration not stated) | – | – | EC50 [5]: 24 nM; Ki [6]: 49 nM |
| Cc1oc(-c2ccccc2)nc1CCOc1ccc(CC(Nc2ccccc2C(=O)O)C(=O)O)cc1 (configuration not stated) | > 3160 | 4900 | – |
| Cc1oc(-c2ccccc2)nc1CCOc1ccc(CC(Nc2ccccc2C(=O)c2ccc(CN(C)C)cc2)C(=O)O)cc1 (configuration not stated) | 15.5 | 407 | – |
| CN(CCOc1ccc(CC(Nc2sccc2C(=O)c2ccccc2)C(=O)O)cc1)c1nc2ccccc2o1 (configuration not stated) | 23.4 | 38 | – |
| Cc1oc(-c2ccccc2)nc1CCOc1ccc(C[C@H](Nc2ccccc2C(=O)c2ccccc2)C(=O)O)cc1 [FARGLITAZAR] | – | – | solubility [3]: < 1 µg/mL; solubility [7]: < 1 µg/mL |
| COC(=O)c1ccccc1N[C@@H](Cc1ccc(OCCc2nc(-c3ccccc3)oc2C)cc1)C(=O)O [GW7845] | – | – | Reduction [8]: 40%; solubility [2]: 300 µg/mL (≈ 599 µM); solubility [3]: < 2 µg/mL; Reduction [9]: 67%; Reduction [10]: 82%; Reduction [11]: 87% |
| Cc1c(C)c2c(c(C)c1O)CCC(C)(COc1ccc(CC3SC(=O)NC3=O)cc1)O2 (configuration not stated) [TROGLITAZONE] | – | – | Reduction [8]: 35%; Reduction [9]: 59%; Reduction [10]: 85%; Reduction [11]: 81% |

The next lines start with results.

| Ki [1] [nM] | EC50 [4] [nM] | SMILES | also measured |
| --- | --- | --- | --- |
| 2.29 | 117 | COc1cccc(C(=O)c2ccccc2NC(Cc2ccc(OCCN(C)c3nc4ccccc4o3)cc2)C(=O)O)c1 (configuration not stated) | – |
| 813 | 209 | Cc1oc(-c2ccccc2)nc1CCOc1ccc(CC(Nc2ccccc2C(=O)c2cccc(C(=O)O)c2)C(=O)O)cc1 (configuration not stated) | – |
| – | 9.33 | Cc1ccccc1C(=O)c1ccccc1NC(Cc1ccc(OCCN(C)c2nc3ccccc3o2)cc1)C(=O)O (configuration not stated) | – |
| 3.39 | 24.5 | Cc1oc(-c2ccccc2)nc1CCOc1ccc(CC(Nc2ccccc2C(=O)c2cccc(CO)c2)C(=O)O)cc1 (configuration not stated) | solubility [2]: 1340 µg/mL (≈ 2320 µM) |
| 2.34 | 63.1 | CN(CCOc1ccc(CC(Nc2ccccc2C(=O)c2ccsc2)C(=O)O)cc1)c1nc2ccccc2o1 (configuration not stated) | – |
| 2.69 | 39.8 | CN(CCOc1ccc(CC(Nc2ccccc2C(=O)c2ccccc2C(F)(F)F)C(=O)O)cc1)c1nc2ccccc2o1 (configuration not stated) | – |
| 2.63 | 11.7 | CN(CCOc1ccc(CC(Nc2ccccc2C(=O)c2cccc(C(F)(F)F)c2)C(=O)O)cc1)c1nc2ccccc2o1 (configuration not stated) | – |
| 251 | 562 | Cc1oc(-c2ccccc2)nc1CCOc1ccc(CC(Nc2ccccc2C(=O)N(C)C)C(=O)O)cc1 (configuration not stated) | – |
| 39.8 | 7.76 | CN(CCOc1ccc(CC(Nc2ccccc2C(=O)C2CCCCCC2)C(=O)O)cc1)c1nc2ccccc2o1 (configuration not stated) | – |
| – | 38 | COc1ccccc1C(=O)c1ccccc1NC(Cc1ccc(OCCN(C)c2nc3ccccc3o2)cc1)C(=O)O (configuration not stated) | – |
| 66.1 | 759 | CN(CCOc1ccc(CC(Nc2ccccc2C(=O)c2ccc(OCc3ccccc3)cc2)C(=O)O)cc1)c1nc2ccccc2o1 (configuration not stated) | – |
| 15.5 | 32.4 | CNC(=O)c1ccccc1NC(Cc1ccc(OCCc2nc(-c3ccccc3)oc2C)cc1)C(=O)O (configuration not stated) | – |
| 2.4 | 0.302 | CCCOC(=O)c1ccccc1NC(Cc1ccc(OCCc2nc(-c3ccccc3)oc2C)cc1)C(=O)O (configuration not stated) | – |
| 3.02 | 0.912 | CCOC(=O)c1ccccc1NC(Cc1ccc(OCCc2nc(-c3ccccc3)oc2C)cc1)C(=O)O (configuration not stated) | – |
| 0.933 | 1.48 | Cc1oc(-c2ccccc2)nc1CCOc1ccc(CC(Nc2ccccc2C(=O)c2cccnc2)C(=O)O)cc1 (configuration not stated) | solubility [2]: 55 µg/mL (≈ 100 µM); solubility [3]: 18 µg/mL (≈ 32.9 µM) |
| 1.48 | – | CN(CCOc1ccc(CC(Nc2ccccc2C(=O)c2ccccc2)C(=O)O)cc1)c1nc2ccccc2o1 (configuration not stated) | – |
| 0.977 | 0.575 | Cc1oc(-c2ccccc2)nc1CCOc1ccc(CC(Nc2ccccc2C(=O)OC(C)C)C(=O)O)cc1 (configuration not stated) | – |
| 646 | 7590 | Cc1oc(-c2ccccc2)nc1CCOc1ccc(CC(Nc2ccccc2C(=O)c2ccc(C(=O)O)cc2)C(=O)O)cc1 (configuration not stated) | – |
| 2.57 | 8.32 | CN(CCOc1ccc(CC(Nc2cscc2C(=O)c2ccccc2)C(=O)O)cc1)c1nc2ccccc2o1 (configuration not stated) | – |
| 191 | 15.1 | Cc1oc(-c2ccccc2)nc1CCOc1ccc(C[C@@H](Nc2ccccc2C(=O)C2CCCCC2)C(=O)O)cc1 | solubility [2]: 52 µg/mL (≈ 94.1 µM); solubility [3]: 2 µg/mL (≈ 3.62 µM) |
| – | 0.282 | Cc1oc(-c2ccccc2)nc1CCOc1ccc(C[C@H](Nc2ccccc2C(=O)C2CCCCC2)C(=O)O)cc1 | – |
| 42.7 | 4070 | CSc1nc(NC(Cc2ccc(OCCN(C)c3nc4ccccc4o3)cc2)C(=O)O)c(C(=O)c2ccccc2)s1 (configuration not stated) | – |
| 3.24 | 8.91 | Cc1oc(-c2ccccc2)nc1CCOc1ccc(CC(Nc2ccccc2C(=O)c2cccc(N)c2)C(=O)O)cc1 (configuration not stated) | solubility [2]: 525 µg/mL (≈ 935 µM); solubility [3]: 3 µg/mL (≈ 5.34 µM) |
| 13.5 | 229 | Cc1ccc(NC(Cc2ccc(OCCN(C)c3nc4ccccc4o3)cc2)C(=O)O)c(C(=O)c2ccccc2)c1 (configuration not stated) | – |
| – | 0.912 | Cc1oc(-c2ccccc2)nc1CCOc1ccc(CC(Nc2ccccc2C(=O)c2ccncc2)C(=O)O)cc1 (configuration not stated) | solubility [2]: 1150 µg/mL (≈ 2100 µM); solubility [3]: 87 µg/mL (≈ 159 µM) |
